Measured values: ChEMBL document CHEMBL1817572, “New, potent, selective, and short-acting peptidic V1a receptor agonists” (J Med Chem, 2011)
Numbered stars: 1 amine (or outer) side, 2 acyl side, 3 side chain; on linkers, the order of the positions; unused ones are H or OH. Bridge positions count the residues as written; N and C are the ends. Square brackets hold non-standard residues; d marks the D form. Peptide text beside a SMILES is read from it. * marks the point of attachment. Orn(Me) = CN(CCC[C@H](N[*:1])C(=O)[*:2])[*:3]; Orn(Pr) = CCCNCCC[C@H](N)C(=O)O; 3Thi = N[C@@H](Cc1ccsc1)C(=O)O; NH(3-hydroxypropyl) = OCCCN*; Orn = NCCC[C@H](N)C(=O)O; Dab = NCC[C@H](N)C(=O)O

What was measured:
[1] = target: T1, Oxytocin receptor (Homo sapiens, UniProt P30559); assay: Agonist activity at human OT receptor expressed in CHO-K1 cells by luciferase reporter gene assay; type: functional, cell-based
T1 sequence (P30559 whole entry): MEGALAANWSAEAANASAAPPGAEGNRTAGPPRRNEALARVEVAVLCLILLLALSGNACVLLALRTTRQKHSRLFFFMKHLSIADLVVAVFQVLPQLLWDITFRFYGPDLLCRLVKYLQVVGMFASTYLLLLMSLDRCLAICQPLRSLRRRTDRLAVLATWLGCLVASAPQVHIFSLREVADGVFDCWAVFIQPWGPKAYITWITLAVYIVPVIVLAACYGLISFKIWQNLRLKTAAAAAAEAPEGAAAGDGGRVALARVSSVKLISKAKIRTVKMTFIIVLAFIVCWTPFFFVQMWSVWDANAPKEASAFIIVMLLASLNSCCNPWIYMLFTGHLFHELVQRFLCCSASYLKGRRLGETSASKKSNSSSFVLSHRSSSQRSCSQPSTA

[2] = target: T2, Vasopressin V2 receptor (Homo sapiens, UniProt P30518); assay: Agonist activity at recombinant human vasopressin V2 receptor expressed in HEK293 cells by luciferase reporter gene assay; type: functional, cell-based
T2 sequence (P30518 whole entry): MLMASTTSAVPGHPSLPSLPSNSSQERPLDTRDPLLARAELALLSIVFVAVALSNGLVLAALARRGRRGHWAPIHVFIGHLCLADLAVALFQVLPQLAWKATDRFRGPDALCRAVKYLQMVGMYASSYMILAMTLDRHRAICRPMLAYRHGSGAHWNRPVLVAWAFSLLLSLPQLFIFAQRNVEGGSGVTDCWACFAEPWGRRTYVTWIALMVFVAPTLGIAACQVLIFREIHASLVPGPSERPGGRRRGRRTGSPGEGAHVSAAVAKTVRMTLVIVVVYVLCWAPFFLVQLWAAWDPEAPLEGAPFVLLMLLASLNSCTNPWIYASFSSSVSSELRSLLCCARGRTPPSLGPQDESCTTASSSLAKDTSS

[3] = species on record: Homo sapiens; assay: Selectivity ratio of EC50 for human oxytocin receptor to EC50 for human vasopressin V1a receptor
[4] = target: T3, Vasopressin V1b receptor (Homo sapiens, UniProt P47901); assay: Agonist activity at recombinant human vasopressin V1b receptor expressed in Flp-In-293 cells by luciferase reporter gene assay; type: functional, cell-based
T3 sequence (P47901 whole entry): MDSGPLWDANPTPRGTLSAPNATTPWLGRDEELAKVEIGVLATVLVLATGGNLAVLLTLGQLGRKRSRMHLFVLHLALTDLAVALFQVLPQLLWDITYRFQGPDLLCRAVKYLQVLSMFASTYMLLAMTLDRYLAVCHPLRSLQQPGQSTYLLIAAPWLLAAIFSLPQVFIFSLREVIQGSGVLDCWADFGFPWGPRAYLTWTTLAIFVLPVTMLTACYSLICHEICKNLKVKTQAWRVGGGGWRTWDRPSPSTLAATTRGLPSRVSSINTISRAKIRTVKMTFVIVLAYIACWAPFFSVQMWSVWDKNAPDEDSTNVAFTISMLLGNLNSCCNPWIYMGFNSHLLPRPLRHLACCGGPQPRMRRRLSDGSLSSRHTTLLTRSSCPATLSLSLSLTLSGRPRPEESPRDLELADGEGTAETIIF
How it was run: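 Reporter gene assays in HEK293 cells transiently cotransfected with V1a (human or rat) or human V2 receptor vector plus NFAT-luciferase (V1a) or CRE-luciferase (V2) reporter; V1b in Flp-In-293 stably expressing receptor, OT in CHO-K1 stably expressing receptor, both transiently transfected with NFAT-luciferase. Two days post-transfection, peptides added for 5 h at 37 °C, lysis with luciferin, luminescence read.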

[5] = target: Vasopressin V1a/V2 (Homo sapiens) (UniProt P30518+P37288); assay: Selectivity ratio of EC50 for human vasopressin V2 receptor to EC50 for human vasopressin V1a receptor
Vasopressin V1a/V2 (Homo sapiens), sequence (P30518 whole entry, looked up): as the sequence (P30518 whole entry) above
Vasopressin V1a/V2 (Homo sapiens), sequence (P37288 whole entry, looked up): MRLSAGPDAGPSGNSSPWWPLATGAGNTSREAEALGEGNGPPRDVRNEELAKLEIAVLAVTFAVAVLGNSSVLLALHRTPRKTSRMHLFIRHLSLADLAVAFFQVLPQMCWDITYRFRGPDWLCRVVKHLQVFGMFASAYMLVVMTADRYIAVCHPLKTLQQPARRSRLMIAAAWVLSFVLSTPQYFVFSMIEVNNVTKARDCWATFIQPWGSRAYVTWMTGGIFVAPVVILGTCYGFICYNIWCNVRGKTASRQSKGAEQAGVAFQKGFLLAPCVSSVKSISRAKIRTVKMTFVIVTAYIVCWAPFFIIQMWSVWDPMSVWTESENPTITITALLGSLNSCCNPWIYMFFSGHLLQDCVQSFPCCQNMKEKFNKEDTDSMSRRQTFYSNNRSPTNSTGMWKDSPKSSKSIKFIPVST

[6] = species on record: Homo sapiens; assay: Selectivity ratio of EC50 for human vasopressin V1b receptor to EC50 for human vasopressin V1a receptor
[7] = test system: Rattus norvegicus; assay: Vasoconstriction in Wistar rat assessed as assessed as decay in vasopressive duration of action at 2 nmol/kg, iv bolus measured over 10 sec interval; type: functional
How it was run: (§1)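 Fasted male Wistar rats (206–340 g) under isoflurane, then thiobutabarbital 150 mg/kg ip, ventilated, 37–38 °C, with carotid pressure and jugular dosing. Dibenamine 1.8 mg/rat iv pretreatment. Sequence: iv boluses (0.5 mL/kg) of heparinized vehicle, then two reference doses of 0.1 nmol/kg, then two test doses; one matches the reference diastolic pressure rise. Relative duration = reference decay rate / test decay rate; mean ± SEM.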

[8] = target: Vasopressin V1a receptor (Rattus norvegicus, UniProt P30560); assay: Agonist activity at recombinant rat vasopressin V1a receptor expressed in HEK293 cells by luciferase reporter gene assay; type: functional, cell-based; conditions: read-out: EC50
Vasopressin V1a receptor (Rattus norvegicus, UniProt P30560), sequence (P30560 whole entry): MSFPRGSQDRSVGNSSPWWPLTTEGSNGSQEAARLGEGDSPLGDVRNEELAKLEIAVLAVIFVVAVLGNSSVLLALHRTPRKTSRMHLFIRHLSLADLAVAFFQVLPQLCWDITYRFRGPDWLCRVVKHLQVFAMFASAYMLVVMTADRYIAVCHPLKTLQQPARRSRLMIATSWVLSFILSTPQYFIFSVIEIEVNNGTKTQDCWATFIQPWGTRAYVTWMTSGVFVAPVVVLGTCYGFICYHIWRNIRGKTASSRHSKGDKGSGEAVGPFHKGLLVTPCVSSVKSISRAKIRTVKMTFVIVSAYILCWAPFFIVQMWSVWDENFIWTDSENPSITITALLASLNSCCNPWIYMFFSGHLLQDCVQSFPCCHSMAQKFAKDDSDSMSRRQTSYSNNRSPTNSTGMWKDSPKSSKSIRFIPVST

[9] = target: T4, Vasopressin V1a receptor (Homo sapiens, UniProt P37288); assay: Agonist activity at recombinant human vasopressin V1a receptor expressed in HEK293 cells by luciferase reporter gene assay; type: functional, cell-based; conditions: read-out: EC50
Target sequence in this assay (P37288 whole entry): as the sequence (P37288 whole entry, looked up) above

[10] = target: T5, Oxytocin receptor (Homo sapiens) (UniProt P30559); assay: Partial agonist activity at human OT receptor expressed in CHO-K1 cells by luciferase reporter gene assay; type: functional, cell-based
T5 sequence (whole entry): T1 sequence (P30559 whole entry)
How it was run: (§2)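 Same luciferase reporter systems (OT in stable CHO-K1, V1b in stable Flp-In-293, each with transient NFAT-luciferase; V1a in HEK293 with NFAT-luciferase, V2 in HEK293 with CRE-luciferase). Peptides added for 5 h at 37 °C two days post-transfection, luminescence read. Partial agonism means efficacy <70%.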

[11] = test system: Rattus norvegicus; assay: Vasoconstriction in Wistar rat assessed as decay in vasopressive duration of action at 0.3 nmol/kg, iv bolus measured over 10 sec interval; type: functional; set-up: unit not given here
[12] = target: T4, Vasopressin V1a receptor; assay: Partial agonist activity at recombinant human vasopressin V1a receptor expressed in HEK293 cells by luciferase reporter gene assay; type: functional, cell-based; how it was run: as §2
Target sequence in this assay (P37288 whole entry, looked up): as above

[13] = target: T6, Vasopressin V1b receptor (Homo sapiens) (UniProt P47901); assay: Partial agonist activity at recombinant human vasopressin V1b receptor expressed in Flp-In-293 cells by luciferase reporter gene assay; type: functional, cell-based; how it was run: as §2
T6 sequence (whole entry): T3 sequence (P47901 whole entry)

[14] = test system: Rattus norvegicus; assay: Vasoconstriction in Wistar rat assessed as assessed as decay in vasopressive duration of action at 3 nmol/kg, iv bolus measured over 10 sec interval; type: functional; how it was run: as §1
[15] = target: T2, Vasopressin V2 receptor; assay: Partial agonist activity at recombinant human vasopressin V2 receptor expressed in HEK293 cells by luciferase reporter gene assay; type: functional, cell-based; how it was run: as §2

SMILES | EC50 ([1]; cho-k1, read-out: EC50) | EC50 ([1]; read-out: pEC50 (converted)) | EC50 ([2]; hek293, read-out: EC50) | EC50 ([2]; read-out: pEC50 (converted)) | Ratio EC50 [3] | EC50 ([4]; read-out: EC50) | Ratio EC50 [5] | Ratio EC50 [6] | EC50 [9] | EC50 [8] | EC50 ([1]; read-out: EC50) | EC50 ([2]; read-out: EC50) | Efficacy [10] | Time [11] | further results
CC[C@H](C)[C@@H]1NC(=O)[C@H](Cc2ccccc2)NC(=O)[C@@H](N)CSSC[C@@H](C(=O)N2CCC[C@H]2C(=O)N[C@@H](CCCNC)C(=O)NCC(N)=O)NC(=O)[C@H](CC(N)=O)NC(=O)[C@H](CCC(N)=O)NC1=O (H-CFIQNCP[Orn(Me)]G-NH2; disulfide 1-6) |  |  |  |  | 61 | 74 nM | 500 | 280 | 0.26 nM | 0.29 nM | 16 nM | 130 nM | < 70% | 2.6 | 
CCCNCCC[C@H](NC(=O)[C@@H]1CCCN1C(=O)[C@@H]1CSSC[C@H](N)C(=O)N[C@@H](Cc2ccccc2)C(=O)N[C@@H]([C@@H](C)CC)C(=O)N[C@@H](CCC(N)=O)C(=O)N[C@@H](CC(N)=O)C(=O)N1)C(=O)NCC(N)=O (H-CFIQNCP[Orn(Pr)]G-NH2; disulfide 1-6) |  |  |  |  | 150 | 38 nM | 660 | 180 | 0.21 nM | 0.1 nM | 32 nM | 140 nM |  | 1.9 | 
CC[C@H](C)[C@@H]1NC(=O)[C@H](Cc2ccsc2)NC(=O)[C@@H](N)CSSC[C@@H](C(=O)N2CCC[C@H]2C(=O)N[C@@H](CCN)C(=O)NCC(N)=O)NC(=O)[C@H](CC(N)=O)NC(=O)[C@H](CCC(N)=O)NC1=O (H-C[3Thi]IQNCP[Dab]G-NH2; disulfide 1-6) |  |  |  |  | 49 | 50 nM | 320 | 81 | 0.61 nM |  | 30 nM | 200 nM | < 70% |  | Efficacy [13]: < 70%

Now from value to compound, other results behind:

EC50 ([1]; cho-k1, read-out: EC50) | EC50 ([1]; read-out: pEC50 (converted)) | EC50 ([2]; hek293, read-out: EC50) | EC50 ([2]; read-out: pEC50 (converted)) | Ratio EC50 [3] | EC50 ([4]; read-out: EC50) | Ratio EC50 [5] | Ratio EC50 [6] | EC50 [9] | SMILES | EC50 [8] | EC50 ([1]; read-out: EC50) | EC50 ([2]; read-out: EC50) | Efficacy [10] | Time [11] | further results
> 10000 nM | > 10000 nM | > 10000 nM | > 10000 nM | > 4700 | 19 nM | > 4700 | 9 | 2.1 nM | CC[C@H](C)[C@@H]1NC(=O)[C@H](Cc2ccccc2)NC(=O)[C@@H](N)CSSC[C@@H](C(=O)N2CCC[C@H]2C(=O)N[C@@H](CCCN)C(=O)NCC(N)=O)NC(=O)[C@H](CC(N)=O)NC(=O)[C@H](CC(=O)NCCCO)NC1=O (H-CFID(NH(3-hydroxypropyl))NCP[Orn]G-NH2; disulfide 1-6) | 2.7 nM |  |  |  |  | Time [7]: 1.7 unitless ratio
> 10000 nM | > 10000 nM | > 10000 nM | > 10000 nM | > 19 |  | > 19 | > 19 | 510 nM | CC[C@H](C)[C@@H]1NC(=O)[C@H](Cc2cnc[nH]2)NC(=O)[C@@H](N)CSSC[C@@H](C(=O)N2CCC[C@H]2C(=O)N[C@@H](CCN)C(=O)NCC(N)=O)NC(=O)[C@H](CC(N)=O)NC(=O)[C@H](CCC(N)=O)NC1=O (H-CHIQNCP[Dab]G-NH2; disulfide 1-6) |  |  |  |  |  | Efficacy [12]: < 70%; EC50 ([4]; flp-in-293, read-out: EC50): > 10000 nM; EC50 ([4]; read-out: pEC50 (converted)): > 10000 nM
> 10000 nM | > 10000 nM |  |  | > 3700 | 21 nM | 590 | 7.7 | 2.7 nM | CCNC(=O)C[C@@H]1NC(=O)[C@H]([C@@H](C)CC)NC(=O)[C@H](Cc2ccccc2)NC(=O)[C@@H](N)CSSC[C@@H](C(=O)N2CCC[C@H]2C(=O)N[C@@H](CCN)C(=O)NCC(N)=O)NC(=O)[C@H](CC(N)=O)NC1=O (H-CFID(NHEt)NCP[Dab]G-NH2; disulfide 1-6) | 4.8 nM |  | 1600 nM |  |  | Time [14]: 1.3 unitless ratio; Efficacy [15]: < 70%
